Reference: ChEMBL document CHEMBL1128340, “Nonpeptidic inhibitors of human leukocyte elastase. 6. Design of a potent, intratracheally active, pyridone-based trifluoromethyl ketone” (J Med Chem, 1995)
The source made the active and inactive calls. The calls are words filed in the database; no cut-off is given here.

Key:
Cricetinae gen. sp. [1] = assay: Compound at an intratracheal dose of 100 nM was tested in vivo in hamster for the inhibition of elastase-induced lung hemorrhage by acute hemorrhagic assay; assay type: functional, Cricetulus griseus
Outline: (§1)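 Hamster acute hemorrhagic assay: test agent given intratracheally at 100 nmol/animal 30 min before intratracheal instillation of 50 μg HLE. Read-out is percent inhibition of elastase-induced lung hemorrhage versus controls. Significance is by Student's t test, P < 0.05; NS means not significant at that dose.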

Neutrophil elastase = biological target: T1, Neutrophil elastase (Homo sapiens, UniProt P08246); assay: In vitro inhibition constant (Ki) against human leukocyte elastase (HLE-catalyzed hydrolysis of MeO-Suc-Ala-Ala-Pro-Ala-pNA)
T1 sequence (P08246 whole entry): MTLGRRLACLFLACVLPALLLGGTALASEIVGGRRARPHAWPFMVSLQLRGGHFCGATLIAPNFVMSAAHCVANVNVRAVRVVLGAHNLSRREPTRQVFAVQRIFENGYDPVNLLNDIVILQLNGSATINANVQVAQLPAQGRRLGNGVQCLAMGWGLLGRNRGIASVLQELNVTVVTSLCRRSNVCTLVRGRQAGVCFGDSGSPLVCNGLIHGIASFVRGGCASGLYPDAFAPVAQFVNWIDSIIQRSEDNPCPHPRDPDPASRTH

Cricetinae gen. sp. [2] = assay: Compound at an oral dose of 2.5 mg/Kg was tested in vivo in hamster for the inhibition of elastase-induced lung hemorrhage by acute hemorrhagic assay; Not statistically significant; assay type: functional, organism-based; conditions: Cricetulus griseus
Cricetinae gen. sp. [3] = assay: Compound at an intratracheal dose of […] was tested in vivo in hamster for the inhibition of elastase-induced lung hemorrhage by acute hemorrhagic assay; Not statistically significant; assay type: functional, organism-based; conditions: Cricetulus griseus; outline: as §1
Cricetinae gen. sp. [4] = assay: Compound at an oral dose of 5 mg/Kg was tested in vivo in hamster for the inhibition of elastase-induced lung hemorrhage by acute hemorrhagic assay; Not statistically significant; assay type: functional, organism-based; conditions: Cricetulus griseus

Row | Compound | Inhibition (Cricetinae gen. sp. [1]) [%] | Ki (Neutrophil elastase) [nM] | inhibition (Cricetinae gen. sp. [2]) | inhibition (Cricetinae gen. sp. [3]) | inhibition (Cricetinae gen. sp. [4])
1 | Cc1ccccc1S(=O)(=O)NC(=O)c1ccc(S(=O)(=O)Nc2ccc(-c3ccccc3)n(CC(=O)NC(C(=O)C(F)(F)F)C(C)C)c2=O)cc1 (stereo unspecified) | 97 | 18 | inactive | – | –
2 | COc1ccc(S(=O)(=O)N[C@H](C(=O)N2CCC[C@H]2C(=O)NC(C(=O)C(F)(F)F)C(C)C)C(C)C)cc1 (stereo partly specified) | – | 8 | – | – | –
3 | CC(C)C(NC(=O)Cn1c(-c2ccccc2)ccc(NC=O)c1=O)C(=O)C(F)(F)F (stereo unspecified) | – | – | – | inactive | –
4 | CC(C)C(NC(=O)Cn1c(-c2ccccc2)ccc(NS(=O)(=O)c2ccccc2)c1=O)C(=O)C(F)(F)F (stereo unspecified) | – | – | – | inactive | inactive
5 | CC(C)C(NC(=O)Cn1c(-c2ccccc2)ccc(NS(=O)(=O)c2ccc(C(=O)NS(=O)(=O)c3ccc(Cl)cc3)cc2)c1=O)C(=O)C(F)(F)F (stereo unspecified) | 96 | 9.4 | inactive | – | –
6 | CC(=O)Nc1ccc(S(=O)(=O)Nc2ccc(-c3ccccc3)n(CC(=O)NC(C(=O)C(F)(F)F)C(C)C)c2=O)cc1 (stereo unspecified) | 95 | – | – | – | –
